IC50 data for 17 molecules are collected here from ChEMBL document CHEMBL1149343, “Discovery of antiglioma activity of biaryl 1,2,3,4-tetrahydroisoquinoline derivatives and conformationally flexible analogues” (J Med Chem, 2006).

SMILES strings stand for the structures. A value given as a limit tells only on which side of the number the result lay.

The subject of one test is C6. Briefly: Cytotoxicity against rat C6 glioma cell line. Format: functional, cell-based. Summed up:
(§1)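 Cells were maintained in 10% FCS BME (Basal Media Eagle). Compound exposure was in 2% FCS BME for 96 h at 37 °C in humidified 5% CO2. IC50 values came from dose-response experiments over a 4-day incubation.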

The test system of the next test is Astrocyte. Put plainly: Cytotoxicity against rat astrocytes. It counts as functional, cell-based. In short, it runs like this:
as §1

In another test the test system is T98G. Briefly: Cytotoxicity against human T98G cell line. It counts as functional, cell-based.
In the next test the test system is LNCaP. Briefly: Cytotoxicity against human LNCaP cell line. Format: functional, cell-based.
For the next test, the system named is U-87 MG. Briefly: Cytotoxicity against human U87 cell line. Format: functional, cell-based, U-87MG ATCC.
In another test the test system is MCF7. Put plainly: Cytotoxicity against human MCF7 cell line. It counts as functional, cell-based.
A further test relates to A549. Briefly: Cytotoxicity against human A549 cell line. Format: functional, cell-based.
The subject of another test is HeLa. Briefly: Cytotoxicity against human HeLa cell line. Format: functional, cell-based.

What is called IC50 is the concentration at which inhibition is half-maximal. `Nc1ccc(CC2NCCc3cc(O)c(O)cc32)cc1` (centres undefined) showed an IC50 in the test with C6 above 50 µM.
As for `COc1cc2c(cc1OC)CN(CCc1ccc(-c3ccccc3)cc1)CC2`, the concentration for half-maximal inhibition (IC50) in the test with Astrocyte turned out to be 15.5 µM; with C6, 9.3 µM.
For `COc1cc2c(cc1OC)C(Cc1ccc(-c3ccccc3)cc1)NCC2` (centres undefined) the same measures were 83.8 µM and 4.1 µM.
For `O=C(c1ccccc1)c1ccc(CC2NCCc3cc(O)c(O)cc32)cc1` (centres undefined) the same measures were 21 µM and 9.4 µM.
The matching figures for `Oc1ccc(CCNCCc2ccc(-c3ccccc3)cc2)cc1O`: above 100 µM and 8.6 µM.
Take `C=C1C(OC(=O)N(C)C)=C(c2ccc(C)cc2)Oc2cc(Cl)ccc2N1C`: the IC50 in the test with C6 was found to be 37.5 µM.
Turning to `COc1cc2c(cc1OC)C(Cc1ccc(C(=O)c3ccccc3)cc1)NCC2` (centres undefined), the IC50 with Astrocyte and in the test with C6 was 40 µM throughout.
For the molecule `CN1CCc2cc(O)c(O)cc2C1Cc1ccc(-c2ccccc2)cc1` (centres undefined), the results for the IC50 with Astrocyte and in the test with C6 were 15 µM and 8 µM, respectively.
On to `COc1cc(C(O)C2CNCCc3cc(O)c(O)cc32)cc(OC)c1OC` (centres undefined), for which, in the test with C6, the IC50 is above 50 µM.
As for `COc1ccc(CCN(C)CCc2ccc(-c3ccccc3)cc2)cc1OC`, the figures for the IC50 with Astrocyte and with C6 were 39 µM and 12.5 µM, respectively.
In the case of `Oc1cc2c(cc1O)C(Cc1ccc(-c3ccccc3)cc1)NCC2` (centres undefined), the IC50 in the test with T98G was 10.2 µM; in the test with LNCaP it was 10.7 µM; with Astrocyte, 29 µM; in the test on U-87 MG it was 25.9 µM; with MCF7, 3.8 µM; with C6, 2.6 µM. Besides, the IC50 in the test with A549 turned out to be 10.2 µM; in the test on HeLa, 3 µM.
For `O=NN(CCCl)C(=O)NCCCl` [CARMUSTINE], the half-inhibitory concentration (IC50) in the test on Astrocyte amounted to 156 µM; in the test with C6 it was 9.3 µM.
The matching figures for `O=c1[nH]cc(F)c(=O)[nH]1` [FLUOROURACIL]: above 100 µM and 6.1 µM.
For `N[C@@H](Cc1ccc(N(CCCl)CCCl)cc1)C(=O)O` [MELPHALAN] the same measures were 34 µM and 12.6 µM.
Take `CCC(C)N(C)C(=O)c1cc2ccccc2c(-c2ccccc2Cl)n1` (centres undefined) [PK-11195]: in the test with C6, half-maximal inhibition (IC50) was put at 73 µM. This counts as double-digit micromolar.
Still for that read-out and setting: for `CN1C(=O)CN=C(c2ccc(Cl)cc2)c2cc(Cl)ccc21` [RO-54864] the value was 95 µM; for `COc1cc(C[C@@H]2NCCc3cc(O)c(O)cc32)cc(OC)c1OC` [TRETOQUINOL], above 50 µM.
